According to the RNAGym collection of RNA variant scans (doi:10.1126/science.aae0568):
This sample holds only a part of the variants without activity.

B1: tRNA (parent)
chain: GUUCCGUUGGCGUAAUGGUAACGCGUCUCCCUCCUAAGGAGAAGACUGCGGGUUCGAGUCCCGUACGGAACG

Variants of: B1
Experiment: yeast fitness relative to wild type (ratio to wild type); higher = fitter; tRNA-Arg(CCU), competitive growth, 37 C, YPD
In short: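 The tRNA-Arg(CCU) gene variants were made by chemical synthesis with a 3% per-site mutation rate at 69 sites and inserted at the native genomic locus of Saccharomyces cerevisiae. After pooling, the strains were competed in YPD at 37°C for 24 hours in six parallel replicates. Gene amplicons from the start population and each end population were read by 100-nucleotide paired-end sequencing, and Darwinian fitness relative to wild type was taken from genotype frequency changes. Genotypes needed ≥ 100 starting reads, and estimates < 0.5 were set to 0.5.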

| Variant | yeast fitness |
| --- | --- |
| A20U G68A | 0.843 |
| A20U G68C | 0.86 |
| A21C G25C U26G U59A G63C G68U | ≤ 0.5 |
| A21U C34G U35C | 0.785 |
| A20U C60G C61U | ≤ 0.5 |
| A21U A40C A42U C49U G50C G63A C66U | ≤ 0.5 |
| A21G A37G | 0.692 |
| A21G C34G G56A C66G | ≤ 0.5 |
| A21G C22A G63C G67A | ≤ 0.5 |
| A21G A69U | 1.07 |
| A21G C29U | 0.944 |
| A21U C24G C49A U54G | 0.56 |
| A21G A36G G38C G50A | ≤ 0.5 |
| A20U G25C A65U A69C | 0.587 |
| A21G G56A | 1.08 |
| C22A C33G A43C | 0.55 |
| A21U G25A G56C | ≤ 0.5 |
| A21C C30A A42C G48C C49U U54C | 0.598 |
| C22G A42G C60A | ≤ 0.5 |
| A20U U47C | 0.935 |
| C22A C24G A69U | ≤ 0.5 |
| A21G C24G A37U C66U | ≤ 0.5 |
| A21G A45C C49U C55U | 0.531 |
| A21G C55U C66U | ≤ 0.5 |

| Variant | yeast fitness |
| --- | --- |
| C22A A45C U54C | 0.522 |
| A21U A42U C66U | ≤ 0.5 |
| A21G A70G | 0.992 |
| A21C C22G G38C C49U A57C | ≤ 0.5 |
| C22A C29G C61U | ≤ 0.5 |
| A20U C31U C66A | ≤ 0.5 |
| A21C C22U G38C A40C C62A | 0.559 |
| A21G G68U | 1.07 |
| A21G G68C | 0.949 |
| A21G G56U G58C | 0.661 |
| A21U G23C C62A | ≤ 0.5 |
| C22A G41C A65C | ≤ 0.5 |
| A20U G23A C31U G39A | ≤ 0.5 |
| A21G C22A G50C | ≤ 0.5 |
| A21U C66A | 0.574 |
| A20U C46A | 0.858 |
| A21G C49G U59C | 0.583 |
| A21U C24U A37U G51U | ≤ 0.5 |
| C22A U35G | 0.631 |
| C22A G23A C33U A42U A69U | ≤ 0.5 |
| A21G U32C A65U G68A | 0.63 |
| A21G U59C A65U G67C A70C | ≤ 0.5 |
| A21C A40U A45G A65C | 0.547 |
| A21C C22G G38C A57C | 0.524 |

| Variant | yeast fitness |
| --- | --- |
| A21C C22A U26C U35C | ≤ 0.5 |
| A20U G51A C61G | ≤ 0.5 |
| A21C G67A | 0.8 |
| A21C C34U | 0.536 |
| A21G G50A C55U U64C | ≤ 0.5 |
| C22A C61A | 0.611 |
| A21G C30U U53A A57U A65U | ≤ 0.5 |
| C22A C24U C30U C31G | 0.531 |
| A21G A45C C62U G68C A69G | ≤ 0.5 |
| A20U U26C U47C | 0.534 |
| A21U A42G U59A C60A A69U | ≤ 0.5 |
| A20U C60A | 0.609 |
| A21C G23C G52C | ≤ 0.5 |
| A21C C24U U32A C62G | 0.539 |
| A21C A57U C66U | ≤ 0.5 |
| A20U U26C C33A C62A A69U | ≤ 0.5 |
| A21C C30G A65G | ≤ 0.5 |
| A21C A36U A37G A42C U64A | ≤ 0.5 |
| A21G C46A | 1.01 |
| A21G C46U | 0.97 |
| A21U U54A G56C A70G | 0.576 |
| C22A U28C G67A | 0.538 |
| A21U G44C G58A A65G | ≤ 0.5 |
| A21G C46U C66U | 0.742 |

| Variant | yeast fitness |
| --- | --- |
| C22A U35A G58A | ≤ 0.5 |
| A21C C60G C62G A70C | ≤ 0.5 |
| A20U G23C U35G | 0.643 |
| A21U G38C A43U G50A A65C | ≤ 0.5 |
| A20U C55G G58C | ≤ 0.5 |
| A21U A69C A70G | 0.594 |
| A21U U54A C61U | ≤ 0.5 |
| C22A C31G U35C | ≤ 0.5 |
| A21G A36C | 0.557 |
| C22A G23C C34U A36G A40U G67A | ≤ 0.5 |
| A21C G63C | 0.779 |
| A20U U32C C55U | 0.55 |
| A20U U32A A65C | ≤ 0.5 |
| A21G C31G A65C | 0.674 |
| C22A C29U U53A C66U | ≤ 0.5 |
| A21G C46U G56C A69U | ≤ 0.5 |
| A21U C62U C66G | ≤ 0.5 |
| C22A A40C G50C G67C | ≤ 0.5 |
| A21C C29G C33A A42C C62A | 0.52 |
| A21C A36U | 0.54 |
| A21C U64A | 0.799 |
| A21G C29U G38C | 0.814 |
| A21G C27G C60G A70C | ≤ 0.5 |
| A21U C31A C61U | ≤ 0.5 |

| Variant | yeast fitness |
| --- | --- |
| A21G C31A | 0.962 |
| C22A U32C C66U | 0.503 |
| A21U G67U | 0.742 |
| A21U G67C | 0.645 |
| C22G A36C G68C | ≤ 0.5 |
| A21U U32C A45U G67C | ≤ 0.5 |
| A21G C61A G67A | 0.532 |
| A21U C33U G38A A45U C62U | ≤ 0.5 |
| A21G U26C C27G G48C G67A | ≤ 0.5 |
| A20U U35C A36G C55G | 0.578 |
| A21C C33U C61A A70C | 0.578 |
| A20U U28C G44A C46U G48A C49U C60G C62A C66G | ≤ 0.5 |
| A20U C31U C49U | 0.773 |
| A21U C31A G39C C66U | ≤ 0.5 |
| A21U G23A A37U | ≤ 0.5 |
| A21G G44C A69U | 0.681 |
| A21C A40U C55G C66G | ≤ 0.5 |
| A21G C33G G38A A69C | ≤ 0.5 |
| A21U C31G A40U G50C C61A C66U | 0.513 |
| A21C U35C | 0.856 |
| A21G G39A U54C | 0.589 |
| A21C C30G | 0.6 |
| A21G A36G A42U | 0.75 |
| C22A C29G G58A G67C | ≤ 0.5 |

| Variant | yeast fitness |
| --- | --- |
| C22A U32C A37C A65G | ≤ 0.5 |
| C22A A45C | 0.665 |
| A21C C24A U32A | ≤ 0.5 |
| A21C C27U C49U G58C C61A A65U A69U | ≤ 0.5 |
| A21G C31G C33G | ≤ 0.5 |
| A20U C62U A65C | 0.682 |
| A21U C34G G52A C61A | 0.553 |
| A21G G23A A45C G52A | 0.517 |
| A21C A45U G48C C62U | ≤ 0.5 |
| C22A C31A U53C A57C C60U | ≤ 0.5 |
| A21U C49G | 0.618 |
| C22A U53C | 0.764 |
| A20U G38C A65G | ≤ 0.5 |
| A21C C24A C33A G48C | 0.579 |
| A21G U59C | 0.883 |
| A21U C31G C33G | ≤ 0.5 |
| A21C C61U A70U | 0.623 |
| A21U C29A | 0.751 |
| C22A U26A C29G C34G G50C U64C | ≤ 0.5 |
| A21G C27G | 0.562 |
| A21G C27U | 1.03 |
| A21G C27A | 0.757 |
| A21G G67U A70U | 0.607 |
| A21U G52A C62G | ≤ 0.5 |

| Variant | yeast fitness |
| --- | --- |
| A21U A37U | 0.672 |
| A21C C66A | 0.527 |
| A21C C62U C66A | ≤ 0.5 |
| C22A G39C A43U U53C U54A | ≤ 0.5 |
| C22A A65U | 0.849 |
| C22A C31U C34G | 0.536 |
| C22G A40C | 0.68 |
| A21C C29G G68C | 0.557 |
| A21G G58C U59C | 0.961 |
| C22A C31G C46A C49U U54C G68A | 0.581 |
| A21C U26A C27G | 0.581 |
| A21U A37U A40U G50C G56C | ≤ 0.5 |
| A21U G44A | 0.782 |
| A21G U28A C29U G58A | 0.528 |
| A21U A36C G39A | 0.58 |
| A21C C30G A69C | 0.542 |
| A21C G38A G58C | 0.503 |
| A21U A70U | 0.754 |
| C22A A57U | 0.606 |
| A21C U32C A40G G68A | ≤ 0.5 |
| A21C A40C | 0.734 |
| A21U C34G G51C G63C A65C | ≤ 0.5 |
| C22A C30U C49U C66U | 0.601 |
